From PubChem BioAssay AID488828 (Molecular Libraries Program, Specialized Chemistry Center, …, 2010)
Activity calls are given as the source filed them.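 Rule for the calls: active = IC50 at or below 10 µM; inactive = the rest.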

Biological target: Transitional endoplasmic reticulum ATPase (Homo sapiens) (UniProt P55072)
Test: inhibition of purified VCP ATP hydrolysis – biochemical, hit optimization round 2, SAR follow-up (AID 488828)
Conditions: purified p97 ATPase, Kinase-Glo ATP luminescence
Summary of the method: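 System: human p97 ATPase / Medium: Tris buffer pH 7.4 with MgCl2 and EDTA / Also added: ATP substrate, 500 µM stock solution / Times: 10 min room-temperature enzyme–compound preincubation, 30 min 37 °C ATP reaction / Detection: Kinase-Glo Plus luminescence of residual ATP / Read-out basis: IC50, Langmuir fit of remaining activity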

Chain of Transitional endoplasmic reticulum ATPase (Homo sapiens) (P55072 whole entry, looked up): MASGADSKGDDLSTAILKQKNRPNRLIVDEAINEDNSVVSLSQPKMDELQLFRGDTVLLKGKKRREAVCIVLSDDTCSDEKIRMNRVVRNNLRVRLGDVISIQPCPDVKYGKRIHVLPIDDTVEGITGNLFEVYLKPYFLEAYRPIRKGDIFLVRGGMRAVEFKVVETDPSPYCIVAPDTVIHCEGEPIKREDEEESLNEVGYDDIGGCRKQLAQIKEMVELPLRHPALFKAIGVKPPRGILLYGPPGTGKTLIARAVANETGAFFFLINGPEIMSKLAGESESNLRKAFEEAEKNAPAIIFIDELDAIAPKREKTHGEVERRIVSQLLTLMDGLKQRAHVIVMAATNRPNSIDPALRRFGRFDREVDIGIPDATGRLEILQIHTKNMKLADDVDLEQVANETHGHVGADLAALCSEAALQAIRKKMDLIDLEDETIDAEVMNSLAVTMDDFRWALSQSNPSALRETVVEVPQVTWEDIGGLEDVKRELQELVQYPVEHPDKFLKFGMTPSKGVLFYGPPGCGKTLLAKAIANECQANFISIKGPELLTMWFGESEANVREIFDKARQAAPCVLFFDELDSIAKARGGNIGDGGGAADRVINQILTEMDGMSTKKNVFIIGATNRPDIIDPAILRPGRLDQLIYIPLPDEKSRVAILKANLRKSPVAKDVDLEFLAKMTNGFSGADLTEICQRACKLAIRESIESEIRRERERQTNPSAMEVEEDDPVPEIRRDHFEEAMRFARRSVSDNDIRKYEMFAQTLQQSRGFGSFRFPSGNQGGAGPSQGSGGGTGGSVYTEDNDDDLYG

Compound | IC50 | inhibition (at 30 µM (top of the series))
FC(F)(F)c1ccc2c(NCc3ccccc3)nc(NCc3ccccc3)nc2c1 | 9.1 µM | 
Cc1c(F)cccc1Nc1nc(NCc2ccccc2)c2ccccc2n1 | 0.9 µM | 
CC1(C)N(O)CC(c2cccs2)=[N+]1[O-] | > 30 µM (inactive) | 
Clc1nc(NCc2ccccc2Br)c2ccccc2n1 | > 30 µM (inactive) | 
COc1ccc(C)cc1NC(=O)c1[nH]c(C)c(C(C)=O)c1C | > 30 µM (inactive) | 
Cc1ccccc1CNc1nc(Cl)nc2ccccc12 | > 30 µM (inactive) | 
Cc1c(Cl)cccc1Nc1nc(NCc2ccccc2)c2ccccc2n1 | 0.7 µM | 
COc1ccc(CNc2nc(Nc3cccc(Cl)c3)nc3ccccc23)cc1 | 2.3 µM | 
O=C1C(C=NCC2CCCO2)=C(O)c2ccccc21 (stereo unspecified) | > 30 µM (inactive) | 
Cc1ccccc1CNc1nc(Nc2cccc(Cl)c2)nc2ccccc12 | 4.2 µM | 
c1ccc(CNc2nc(N3CCOc4ccccc43)nc3ccccc23)cc1 | 0.6 µM | 
Clc1cccc(Nc2nc(NCc3cccc(Br)c3)c3ccccc3n2)c1 | 3.7 µM | 
O=[N+]([O-])c1cccc(Nc2nc(NCc3ccccc3)c3ccccc3n2)c1 | 5.2 µM | 
COc1c(Cl)cccc1Nc1nc(NCc2ccccc2)c2ccccc2n1 | 0.9 µM | 
COc1ccc(F)cc1Nc1nc(NCc2ccccc2)c2ccccc2n1 | 6.7 µM | 
COc1cc2nc(NCc3ccccc3)nc(NCc3ccccc3)c2cc1OC | 4.4 µM | 
c1ccc(CNc2nc(N3CCCc4ccccc43)nc3ccccc23)cc1 | 4.4 µM | 
CCOC(=O)NC(NC(=O)OCC)C(=O)c1ccc(F)cc1 | > 30 µM (inactive) | 
CC(=O)Nc1ccc(NC(=O)c2ccccc2F)cc1 | > 30 µM (inactive) | 
Clc1nc(NCc2cccc(Br)c2)c2ccccc2n1 | > 30 µM (inactive) | 
Cc1ccc(Nc2nc(NCc3ccccc3)c3ccccc3n2)cc1F | 0.9 µM | 

Compound | IC50 | inhibition (at 30 µM (top of the series))
Clc1ccc(Nc2nc(Nc3cccc(Cl)c3)nc3ccccc23)cc1 |  | inactive
Clc1cccc(CNc2nc(Nc3cccc(Cl)c3)nc3ccccc23)c1 | 5 µM | 
Fc1ccc2nc(NCc3ccccc3)nc(NCc3ccccc3)c2c1 | 4.7 µM | 
COc1c(F)cccc1Nc1nc(NCc2ccccc2)c2ccccc2n1 | 1.7 µM | 
COc1cccc(CNc2nc(Cl)nc3ccccc23)c1 | > 30 µM (inactive) | 
COc1ccc(Nc2nc(NCc3ccccc3)c3ccccc3n2)cc1F | 0.9 µM | 
Clc1ccc2c(NCc3ccccc3)nc(NCc3ccccc3)nc2c1 | 5.5 µM | 
Fc1ccc(CNc2nc(Nc3cccc(Cl)c3)nc3ccccc23)cc1 | 1.5 µM | 
CC(C)Sc1oc(-c2ccco2)nc1S(=O)(=O)c1ccc(F)cc1 | 3 µM | 
O=S(=O)(NC1CCCCC1)c1ccc(Br)cc1 | > 30 µM (inactive) | 
Clc1cccc(Nc2nc(NCc3ccccc3Cl)c3ccccc3n2)c1 | 4.7 µM | 
Clc1cccc(Nc2nc(NCc3ccc(Br)cc3)c3ccccc3n2)c1 | 7.4 µM | 
COc1cccc2c(NCc3ccccc3)nc(NCc3ccccc3)nc12 | 0.6 µM | 
Fc1cccc(CNc2nc(Nc3cccc(Cl)c3)nc3ccccc23)c1 | 1.2 µM | 
Fc1ccccc1CNc1nc(Nc2cccc(Cl)c2)nc2ccccc12 | 1.8 µM | 
COc1ccc2c(NCc3ccccc3)nc(NCc3ccccc3)nc2c1 | 5.7 µM | 
Clc1ccc(CNc2nc(Nc3cccc(Cl)c3)nc3ccccc23)cc1 | 2.8 µM | 
Cc1cc(F)cc(Nc2nc(NCc3ccccc3)c3ccccc3n2)c1 | 0.7 µM | 
Fc1ccccc1CNc1nc(Cl)nc2ccccc12 | > 30 µM (inactive) | 
Clc1nc(NCc2ccc(Br)cc2)c2ccccc2n1 | > 30 µM (inactive) | 
c1ccc(CNc2nc(N3CCc4ccccc43)nc3ccccc23)cc1 | 2 µM | 

Compound | IC50 | inhibition (at 30 µM (top of the series))
Fc1cccc(CNc2nc(Cl)nc3ccccc23)c1 | > 30 µM (inactive) | 
COc1ccc2nc(NCc3ccccc3)nc(NCc3ccccc3)c2c1 | 7.5 µM | 
Brc1ccc2c(NCc3ccccc3)nc(NCc3ccccc3)nc2c1 | inactive | 
Cc1cccc(CNc2nc(Cl)nc3ccccc23)c1 | > 30 µM (inactive) | 
Clc1ccc2nc(NCc3ccccc3)nc(NCc3ccccc3)c2c1 | 1.6 µM | 
O=C(NCc1ccco1)c1cc(S(=O)(=O)N2CCOCC2)ccc1Cl | > 30 µM (inactive) | 
Cc1cccc(CNc2nc(Nc3cccc(Cl)c3)nc3ccccc23)c1 | 2.3 µM | 
c1ccc(Nc2nc(Nc3ccccc3)c3ccccc3n2)cc1 | 2.6 µM | 
CN1CCN(S(=O)(=O)c2ccc(NC(=O)c3cccc(S(=O)(=O)N4CCCC4)c3)cc2)CC1 | > 30 µM (inactive) | 
COc1ccc(CNc2nc(Cl)nc3ccccc23)cc1 | > 30 µM (inactive) | 
O=C(C1CCCN(S(=O)(=O)c2cnc[nH]2)C1)N(CCc1ccccc1)Cc1ccccc1 (stereo unspecified) | > 30 µM (inactive) | 
Fc1ccccc1-c1nc(NCc2ccccc2)c2ccccc2n1 | 1.1 µM | 
Brc1cccc2c(NCc3ccccc3)nc(NCc3ccccc3)nc12 | 3.3 µM | 
Fc1cccc2c(NCc3ccccc3)nc(NCc3ccccc3)nc12 | 3.1 µM | 
Clc1cccc(CNc2nc(Cl)nc3ccccc23)c1 | > 30 µM (inactive) | 
Clc1cccc2nc(NCc3ccccc3)nc(NCc3ccccc3)c12 | 2.2 µM | 
Clc1nc(NCc2ccccc2Cl)c2ccccc2n1 | > 30 µM (inactive) | 
COc1ccc(Cl)cc1Nc1nc(NCc2ccccc2)c2ccccc2n1 | 1.1 µM | 
Cc1ccc(F)cc1Nc1nc(NCc2ccccc2)c2ccccc2n1 | 0.8 µM | 
Cc1ccc2c(NCc3ccccc3)nc(NCc3ccccc3)nc2c1 | 2.2 µM | 
N#Cc1ccc2c(NCc3ccccc3)nc(NCc3ccccc3)nc2c1 | inactive | 

Compound | IC50 | inhibition (at 30 µM (top of the series))
Cc1ccc(C2=[N+]([O-])C3(CCCCC/C3=N\O)N(O)C2(C)C)o1 (stereo unspecified) | > 30 µM (inactive) | 
CC(C)(C)NC(=O)Nc1ccc2nccnc2c1 | > 30 µM (inactive) | 
COc1ccc(Nc2nc(Nc3ccc(OC)cc3)c3ccccc3n2)cc1 | inactive | 
COc1ccccc1CNc1nc(Nc2cccc(Cl)c2)nc2ccccc12 | 1.6 µM | 
Cc1ccc(Cl)cc1Nc1nc(NCc2ccccc2)c2ccccc2n1 | 0.8 µM | 
c1ccc(CNc2nc(N3CCNc4ccccc43)nc3ccccc23)cc1 | 0.4 µM | 
Ic1cccc(Nc2nc(NCc3ccccc3)c3ccccc3n2)c1 | 5.2 µM | 
CCN(CC)c1ccc2cc(-c3nc4ccccc4[nH]3)c(=O)oc2c1 | 1.4 µM | 
COc1ccccc1CNc1nc(Cl)nc2ccccc12 | > 30 µM (inactive) | 
Clc1ccc(CNc2nc(Cl)nc3ccccc23)cc1 | > 30 µM (inactive) | 
CC(C)n1c2ccccc2c2nnc(SCC(=O)OCN3C(=O)c4ccccc4C3=O)nc21 | > 30 µM (inactive) | 
Cc1ccc(CNc2nc(Nc3cccc(Cl)c3)nc3ccccc23)cc1 | 1.4 µM | 
COc1cccc(CNc2nc(Nc3cccc(Cl)c3)nc3ccccc23)c1 | 1 µM | 
Fc1ccc2c(NCc3ccccc3)nc(NCc3ccccc3)nc2c1 | 2.6 µM | 
Fc1cccc2nc(NCc3ccccc3)nc(NCc3ccccc3)c12 | 1.2 µM | 
Cc1ccc(CNc2nc(Cl)nc3ccccc23)cc1 | > 30 µM (inactive) | 
Clc1cccc(Nc2nc(NCc3ccccc3Br)c3ccccc3n2)c1 | 4 µM | 
Fc1ccc(CNc2nc(Cl)nc3ccccc23)cc1 | > 30 µM (inactive) | 
